Assay outcomes (PubChem)
IDH1 R132H inh: inhibitors of IDH1 R132H reductase, primary screen, biochemical, plate reader, single point | diaphorase/resazurin fluorescence, 60 min | inhibition, % at 10 µM | hit rate 0.18% among 70,000 | AID 624101, 2012; in the data active = inhibition above about 34%; inconclusive = no clear call, values can overlap the other calls; inactive = below about 11%
Target sequence (O75874 whole entry R132H): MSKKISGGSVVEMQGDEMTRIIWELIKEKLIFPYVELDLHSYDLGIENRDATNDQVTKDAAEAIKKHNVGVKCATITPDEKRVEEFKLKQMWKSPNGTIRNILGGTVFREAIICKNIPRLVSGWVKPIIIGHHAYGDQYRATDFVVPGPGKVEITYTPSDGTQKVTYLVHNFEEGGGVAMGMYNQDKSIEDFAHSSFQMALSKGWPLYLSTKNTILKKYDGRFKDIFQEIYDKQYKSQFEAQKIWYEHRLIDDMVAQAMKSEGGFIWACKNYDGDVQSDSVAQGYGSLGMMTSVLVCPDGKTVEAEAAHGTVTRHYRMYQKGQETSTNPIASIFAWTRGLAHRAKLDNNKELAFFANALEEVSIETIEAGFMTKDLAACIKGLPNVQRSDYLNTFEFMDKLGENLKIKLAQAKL
GASC1 inh: inhibitors of GASC-1 (KDM4C) histone demethylase, primary screen, biochemical, single concentration HTS. Lysine-specific demethylase 4C (Homo sapiens), Q9H3R0. hit rate 0.15% among 96,000. GST-KDM4C 2-372, H3K9me3 peptide, LANCE TR-FRET. inhibition, % at 12.5 µM. AID 720574, 2013;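 active = mean replicate inhibition above about 25%, with at least 55% of replicates also reaching it, limit read from the data, passing the limit was not always enough; inconclusive = only one of those two conditions met; inactive = neither condition met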
Target sequence (Q9H3R0 2-372 limits assumed): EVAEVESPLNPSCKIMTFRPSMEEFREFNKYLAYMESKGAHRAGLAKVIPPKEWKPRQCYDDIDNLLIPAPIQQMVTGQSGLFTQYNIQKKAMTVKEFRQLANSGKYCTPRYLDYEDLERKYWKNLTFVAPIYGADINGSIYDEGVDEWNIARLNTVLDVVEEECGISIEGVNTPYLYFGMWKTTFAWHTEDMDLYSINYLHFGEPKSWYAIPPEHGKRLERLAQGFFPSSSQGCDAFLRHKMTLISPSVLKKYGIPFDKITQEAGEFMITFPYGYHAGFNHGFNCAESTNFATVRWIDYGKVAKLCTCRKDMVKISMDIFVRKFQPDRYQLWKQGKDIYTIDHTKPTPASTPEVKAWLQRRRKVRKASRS
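reagent = H3K9me3 peptide substrate, Fe(II), 2-oxoglutarate | system = GST-tagged GASC-1 (JMJD2C) catalytic fragment, aa 2-372 | amount = enzyme final amount 10 nM | read-out = Fall in 671/618 emission ratio as inhibition | medium = HEPES buffer, pH 7.5, plus ascorbate | schedule = 30 min reaction, 60 min detection, RT | measured by = LANCE TR-FRET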
T cruzi growth-1: T. cruzi intracellular proliferation inhibitors, primary screen, cell-based, beta-gal Tulahuen parasites, NIH3T3 host, luminescence | T. cruzi beta-gal in NIH3T3, GalScreen luminescence, 90 h | inhibition, % at 8.34 µM | hit rate 5.9% among 77,000 | AID 624255, 2012;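 active = mean inhibition above about 93%, with at least 55% of replicates each passing it, limit read from the data, passing the limit was not always enough; inconclusive = only one of those two conditions holds; inactive = neither condition holds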
T cruzi growth-2: T. cruzi intracellular proliferation inhibitors, confirmation, cell-based, NIH3T3 host, beta-gal parasite, luminescence, cherry-pick; shares compounds with T cruzi growth-1; T. cruzi beta-gal in NIH3T3, GalScreen luminescence, 90 h; inhibition, % at 8.35 µM; hit rate 72% among 5,600;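 active = mean replicate inhibition above about 95% and at least 55% of replicates individually reaching it, limit read from the data; inconclusive = only one of the two criteria is met; inactive = neither criterion is met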
T cruzi growth-3: inhibitors of intracellular T. cruzi replication, confirmation, NIH3T3 host cells, beta-gal parasites, cherry-pick, set 2; shares compounds with T cruzi growth-1; T. cruzi beta-gal in NIH3T3, GalScreen luminescence, 90 h; inhibition, % at 2.09 µM; hit rate 21% among 5,600; AID 651740, 2012;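 active = mean inhibition above about 95%, with at least 55% of replicates also reaching it, limit read from the data; inconclusive = meets just one of the two conditions; inactive = meets neither condition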
3T3 cytotox: cytotoxicity in mouse NIH/3T3 fibroblasts, confirmation, cytotoxicity control for T. cruzi proliferation inhibitor project, cell-based, cherry-pick, single point; shares compounds with T cruzi growth-1; NIH/3T3 viability, CellTiter-Glo ATP luminescence, 90 h; cytotoxicity (signal decrease), % at 8.35 µM; hit rate 14% among 5,600; AID 651742, 2012;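 active = mean signal decrease across replicates above about 35% based on untreated-well scatter, with enough replicates individually passing, limit read from the data; inconclusive = no rule stated though some were filed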
3T3 cytotox 2: NIH/3T3 fibroblast cytotoxicity, confirmation, cytotoxicity control, cell-based, cherry-pick, single point, set 2. shares compounds with T cruzi growth-1. NIH/3T3 viability, CellTiter-Glo ATP luminescence, 90 h. inhibition, % at 24.9 µM. hit rate 56% among 5,600;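 active = mean loss of cell viability signal at or above a set limit, and enough replicates individually reaching it; inconclusive = meets only the mean limit or only the replicate share; inactive = meets neither condition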
Large screens that a line does not name were inactive (follow-up assays come after a bar, where shown). Many of the other results were omitted from the sample, so hits are more common in it than they were.

OC[C@@H]1Nc2ccc(C3=CCCCC3)cc2[C@@H]2[C@H]1CCN2Cc1nccs1	none (no result: IDH1 R132H inh, T cruzi growth-1)
CCCN1C[C@@H](C)[C@H](OC)CN(C)C(=O)c2ccc(NC(=O)c3cccc(F)c3)cc2OC[C@H]1C	T cruzi growth-1 102 | T cruzi growth-2 104 | T cruzi growth-3 inactive | 3T3 cytotox inactive | 3T3 cytotox 2 37
C[C@H]1CN([C@@H](C)CO)C(=O)c2ccccc2-c2ccccc2CO[C@@H]1CN(C)Cc1ccccc1C(F)(F)F	none (no result: IDH1 R132H inh, T cruzi growth-1)
C[C@H]1CCCCO[C@@H](CN(C)S(=O)(=O)c2ccccc2)[C@@H](C)CN([C@@H](C)CO)C(=O)c2cc(NS(=O)(=O)c3ccccc3)ccc2O1	none
C[C@H]1CCCCO[C@H](CN(C)Cc2ccc3c(c2)OCO3)[C@@H](C)CN([C@@H](C)CO)C(=O)c2cc(NC(=O)Nc3ccccc3)ccc2O1	none (no result: IDH1 R132H inh)
C[C@@H]1CCCCO[C@H](CN(C)Cc2ccc(C(F)(F)F)cc2)[C@@H](C)CN([C@H](C)CO)C(=O)c2cc(NS(=O)(=O)c3ccc(Cl)cc3)ccc2O1	T cruzi growth-1 111 | T cruzi growth-2 105 | T cruzi growth-3 inactive | 3T3 cytotox inactive | 3T3 cytotox 2 104
COc1ccc(C#Cc2ccc([C@H]3[C@@H](CO)N4CCCCN(S(=O)(=O)c5ccccc5)C[C@@H]34)cc2)cc1	T cruzi growth-1 103 (no result: IDH1 R132H inh) | T cruzi growth-2 103 | T cruzi growth-3 inactive | 3T3 cytotox inactive | 3T3 cytotox 2 inactive
CCCC#Cc1cnc2c(c1)C(=O)N([C@H](C)CO)C[C@@H](C)[C@H](CN(C)S(C)(=O)=O)O2	none
C[C@H]1CN([C@@H](C)CO)C(=O)c2cccc(NC(=O)Nc3ccccc3)c2O[C@@H]1CN(C)Cc1ccc(C(F)(F)F)cc1	none
C[C@@H]1CN([C@@H](C)CO)C(=O)c2cccc(NC(=O)Nc3ccc4c(c3)OCO4)c2O[C@H]1CN(C)C(=O)Nc1ccc(C(F)(F)F)cc1	none (no result: IDH1 R132H inh)
CC=Cc1ccc2n(c1=O)C[C@H]1[C@H](CO)[C@@H](C(=O)N3CCc4ccccc4C3)[C@@H]2N1CCC (mixture of isomers)	T cruzi growth-1 103 (no result: IDH1 R132H inh) | T cruzi growth-2 inactive | T cruzi growth-3 inactive | 3T3 cytotox inactive | 3T3 cytotox 2 inactive
Cc1ccc(S(=O)(=O)N(C)C[C@@H]2OCCCC[C@H](C)Oc3ccc(NC(=O)Nc4ccccc4)cc3C(=O)N([C@H](C)CO)C[C@@H]2C)cc1	T cruzi growth-1 106.0 (no result: IDH1 R132H inh) | T cruzi growth-2 106.4 | T cruzi growth-3 inactive | 3T3 cytotox inactive | 3T3 cytotox 2 inactive
C[C@@H]1CCCCO[C@@H](CN(C)Cc2ccccc2)[C@H](C)CN([C@@H](C)CO)C(=O)c2cc(NC(=O)c3ccncc3)ccc2O1	none (no result: IDH1 R132H inh)
C[C@@H]1CN([C@@H](C)CO)C(=O)CCCn2cc(nn2)CO[C@H]1CN(C)Cc1ccccc1	T cruzi growth-1 121 | T cruzi growth-2 inactive | T cruzi growth-3 inactive | 3T3 cytotox inactive | 3T3 cytotox 2 inactive
C[C@@H]1CCCCO[C@@H](CN(C)C(=O)Nc2cccc3ccccc23)[C@@H](C)CN([C@H](C)CO)C(=O)c2cc(NS(=O)(=O)c3ccccc3)ccc2O1	none (no result: IDH1 R132H inh, T cruzi growth-1)
C[C@@H](O)C#Cc1ccc([C@@H]2[C@H](CO)N3CCCCN(C(=O)c4ccncc4)C[C@@H]23)cc1	none (no result: IDH1 R132H inh)
COc1cc(/C=C/C(=O)CC(=O)/C=C/c2ccc(O)c(OC)c2)ccc1O	none (no result: GASC1 inh, T cruzi growth-1)
C[C@H](CO)N1C[C@H](C)[C@H](CN(C)Cc2ccc3c(c2)OCO3)OCCCC[C@H](C)Oc2ccc(NC(=O)Nc3ccc(F)cc3)cc2C1=O	none (no result: IDH1 R132H inh)
C[C@H]1CN([C@@H](C)CO)C(=O)c2cccc(NC(=O)Nc3ccc(C(F)(F)F)cc3)c2O[C@@H]1CN(C)S(=O)(=O)c1cccs1	none
COc1ccc(NC(=O)N(C)C[C@@H]2OCCCC[C@@H](C)Oc3ccc(NC(=O)Cc4ccccc4)cc3C(=O)N([C@H](C)CO)C[C@H]2C)cc1	none
Cc1ccccc1-c1ccc([C@H]2[C@@H](CO)N3CCCCN(S(=O)(=O)c4cn(C)cn4)C[C@H]23)cc1	T cruzi growth-1 102 (no result: IDH1 R132H inh) | T cruzi growth-2 inactive | T cruzi growth-3 inactive | 3T3 cytotox inactive | 3T3 cytotox 2 44
C[C@H](CO)N1C[C@H](C)[C@@H](CN(C)C(=O)Nc2cccc3ccccc23)OCCCC[C@H](C)Oc2ccc(NS(=O)(=O)c3cccs3)cc2C1=O	T cruzi growth-1 102 (no result: IDH1 R132H inh) | T cruzi growth-2 106 | T cruzi growth-3 inactive | 3T3 cytotox inactive | 3T3 cytotox 2 inactive
CC=Cc1ccc2n(c1=O)C[C@H]1[C@H](CO)[C@@H](C(=O)NCc3ccc4c(c3)OCO4)[C@@H]2N1C(C)=O (mixture of isomers)	none (no result: IDH1 R132H inh)
CC(C)CC#Cc1cnc2c(c1)C(=O)N([C@@H](C)CO)C[C@@H](C)[C@H](CN(C)S(=O)(=O)c1cccs1)O2	none
C[C@@H]1CN([C@@H](C)CO)C(=O)c2cc(NC(=O)c3ccccc3)ccc2O[C@@H](C)CCCCO[C@H]1CN(C)C(=O)Nc1cccc2ccccc12	none
COc1cccc(C(=O)Nc2ccc3c(c2)OC[C@H](C)N(CCc2ccccc2)C[C@@H](C)[C@H](OC)CN(C)C3=O)c1	T cruzi growth-1 108 | T cruzi growth-2 101 | T cruzi growth-3 inactive | 3T3 cytotox inactive | 3T3 cytotox 2 inactive
O=S(=O)(c1cccs1)N1CCCCN2[C@H](CO)[C@H](c3ccc(C4=CCCCC4)cc3)[C@H]2C1	T cruzi growth-1 105 (no result: IDH1 R132H inh, GASC1 inh) | T cruzi growth-2 107 | T cruzi growth-3 inactive | 3T3 cytotox inactive | 3T3 cytotox 2 104
C[C@@H]1CN([C@@H](C)CO)C(=O)Cc2cc(NC(=O)CCC(F)(F)F)ccc2O[C@H]1CN(C)C(=O)Nc1ccc(C(F)(F)F)cc1	none
C[C@@H]1CN([C@@H](C)CO)S(=O)(=O)c2ccc(C#CCN(C)C)cc2O[C@@H]1CN(C)Cc1ccccc1F	none
C[C@H]1CN([C@@H](C)CO)S(=O)(=O)c2ccc(C#Cc3ccc(F)cc3)cc2O[C@H]1CN(C)C(=O)NC1CCCC1	T cruzi growth-1 99 | T cruzi growth-2 99 | T cruzi growth-3 113 | 3T3 cytotox inactive | 3T3 cytotox 2 104
O=C(C[C@@H]1CC[C@H]2[C@@H](COC[C@@H](O)CN2S(=O)(=O)c2cccc(F)c2)O1)Nc1ccc(-c2ccccc2)cc1	none (no result: IDH1 R132H inh)
Cc1noc(C)c1NC(=O)Nc1cccc2c1O[C@@H](CN(C)Cc1ccncc1)[C@H](C)CN([C@@H](C)CO)C2=O	T cruzi growth-1 110 | T cruzi growth-2 inactive | T cruzi growth-3 inactive | 3T3 cytotox inactive | 3T3 cytotox 2 inactive
COc1ccccc1-c1cnc2c(c1)C(=O)N([C@H](C)CO)C[C@@H](C)[C@H](CN(C)C(C)=O)O2	none
